Consider 26 compounds from ChEMBL document CHEMBL1123417, “New structure-activity relationships of the quinolone antibacterials using the target enzyme. The development and application of a DNA gyrase assay” (J Med Chem, 1986).

In brackets after ≈: the same amount, converted by molar mass.

Test [1] has as its system Streptococcus pneumoniae. In words: Antibacterial activity against Streptococcus pneumoniae (SV-1).
Test [2] addresses DNA gyrase (Escherichia coli, UniProt P0AES4+P0AES6). The experiment in a line: Inhibitory concentration in supercoiling inhibition Escherichia coli DNA gyrase assay. It counts as protein-complex assay. Particulars: read-out: I50 (converted). The method, boiled down: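 Gyrase A and B subunits purified from E. coli H560, each titrated to fully supercoil relaxed Col E1 plasmid (~0.3 μg/mL). Drug in 0.1 N KOH, 40 min at 30 °C, then ATP for 10 min. SDS/proteinase K quench, 1% agarose gel, ethidium stain. Serial dilutions start at 200 μg/mL. I50 is the mean of the initial-inhibition and 100%-inhibition concentrations.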

The subject of test [3] is Escherichia coli. In words: Antibacterial activity against Escherichia coli (H560).
The subject of test [4] is Klebsiella pneumoniae. In words: Antibacterial activity against Klebsiella pneumonia (MGH-2).
The test system of test [5] is Pseudomonas aeruginosa. In words: Antibacterial activity against Pseudomonas aeruginosa (UI-18).
Test [6] has as its system Staphylococcus aureus. In words: Antibacterial activity against Staphylococcus aureus (H228).
Test [7] has as its target DNA gyrase (Escherichia coli) (UniProt P0AES6+P0AES4).
For test [8], the system named is Escherichia coli. The experiment in a line: Antibacterial activity against Escherichia coli (vogel).

With `COn1cc(C(=O)O)c(=O)c2cc3c(cc21)OCO3` [MILOXACIN], the MIC amounted to 100 µg/mL (≈ 380 µM) in test [1]; 0.4 µg/mL (≈ 1.52 µM) in test [3]; 0.2 µg/mL (≈ 0.76 µM) in test [4]; 12.5 µg/mL (≈ 47.5 µM) in test [5]; 6.3 µg/mL (≈ 23.9 µM) in test [6]; 0.4 µg/mL (≈ 1.52 µM) in test [8]. Moreover, the IC50 in test [2] was 190 µM. In addition, in test [7], the gyrase cleavage conc was 10 µg/mL.
Turning to `CCn1cc(C(=O)O)c(=O)c2cnc(N3CCNCC3)nc21` [PIPEMIDIC ACID], the IC50 in test [2] was above 330 µM. For the same compound, the gyrase cleavage conc in test [7] was determined as 50 µg/mL.
`CCn1cc(C(=O)O)c(=O)c2cc(F)c(-n3cccc3)cc21` [IRLOXACIN]: the MIC came out at 12.5 µg/mL (≈ 41.6 µM) in test [1]; 1.6 µg/mL (≈ 5.33 µM) in test [3]; 1.6 µg/mL (≈ 5.33 µM) in test [4]; 12.5 µg/mL (≈ 41.6 µM) in test [5]; 0.4 µg/mL (≈ 1.33 µM) in test [6]; 1.6 µg/mL (≈ 5.33 µM) in test [8]. For the same compound, the IC50 in test [2] was 93.2 µM. In test [7], the gyrase cleavage conc amounted to 2.5 µg/mL.
Consider `CCn1cc(C(=O)O)c(=O)c2cc(F)c(N3CCNCC3)nc21` [ENOXACIN], for which the IC50 in test [2] is 87.4 µM. The gyrase cleavage conc in test [7] was found to be 5 µg/mL.
In the case of `CCn1cc(C(=O)O)c(=O)c2cc(F)c(N3CCCC3)nc21`, the MIC in test [1] amounted to 3.1 µg/mL (≈ 10.2 µM); in test [3], 0.4 µg/mL (≈ 1.31 µM); in test [4], 3.1 µg/mL (≈ 10.2 µM); in test [5], 6.3 µg/mL (≈ 20.6 µM); in test [6], 0.2 µg/mL (≈ 0.655 µM); in test [8], 3.1 µg/mL (≈ 10.2 µM). Besides, in test [2], the IC50 was 16.4 µM. The gyrase cleavage conc in test [7] came out at 2.5 µg/mL.
On to `CCn1cc(C(=O)O)c(=O)c2ccc(-c3ccncc3)cc21` [ROSOXACIN], for which the MIC worked out at 12.5 µg/mL (≈ 42.5 µM) in test [1]; 0.2 µg/mL (≈ 0.68 µM) in test [3]; 0.4 µg/mL (≈ 1.36 µM) in test [4]; 6.3 µg/mL (≈ 21.4 µM) in test [5]; 0.4 µg/mL (≈ 1.36 µM) in test [6]; 0.2 µg/mL (≈ 0.68 µM) in test [8]. For the same compound, the IC50 in test [2] was above 34 µM. This compound displayed a gyrase cleavage conc in test [7] of 2.5 µg/mL.
Take `CCn1cc(C(=O)O)c(=O)c2cc3c(cc21)OCO3` [OXOLINIC ACID]: the IC50 in test [2] is 95.7 µM. Further, in test [7], the gyrase cleavage conc was determined as 10 µg/mL.
As for `CCn1cc(C(=O)O)c(=O)c2cc(F)c(N3CCNCC3)c(F)c21`, the MIC in test [1] came to 3.1 µg/mL (≈ 9.19 µM); in test [3], 0.1 µg/mL (≈ 0.296 µM); in test [4], 0.1 µg/mL (≈ 0.296 µM); in test [5], 1.6 µg/mL (≈ 4.74 µM); in test [6] it was 3.1 µg/mL (≈ 9.19 µM); in test [8], 0.2 µg/mL (≈ 0.593 µM). Also, in test [2], the IC50 was 18.7 µM. The compound further displayed a gyrase cleavage conc in test [7] of 1 µg/mL.
Take `CCn1cc(C(=O)O)c(=O)c2cnc(N3CCCC3)nc21` [PIROMIDIC ACID]: in test [2], the IC50 was above 347 µM. Further, the gyrase cleavage conc in test [7] was found to be 38 µg/mL.
In the case of `CCn1cc(C(=O)O)c(=O)c2cc(F)c(N3CCN(CCN)CC3)nc21`, the MIC in test [1] stood at 12.5 µg/mL (≈ 34.4 µM); in test [3], 12.5 µg/mL (≈ 34.4 µM); in test [4], 25 µg/mL (≈ 68.8 µM); in test [5] it was 50 µg/mL (≈ 138 µM); in test [6], 50 µg/mL (≈ 138 µM); in test [8] it was 12.5 µg/mL (≈ 34.4 µM). Moreover, the gyrase cleavage conc in test [7] was determined as 6.3 µg/mL.
In the case of `CN1CCN(c2c(F)cc3c(=O)c(C(=O)O)cn(CCF)c3c2F)CC1` [FLEROXACIN], the IC50 in test [2] is 10.3 µM. In test [7], this compound gave a gyrase cleavage conc of 2.5 µg/mL.
Consider `CCn1cc(C(=O)O)c(=O)c2ccc(/C=N/O)nc21`, for which the MIC in test [1] was 100 µg/mL (≈ 383 µM); in test [3], above 100 µg/mL; in test [4] it was 12.5 µg/mL (≈ 47.8 µM); in test [5], 100 µg/mL (≈ 383 µM); in test [6], 50 µg/mL (≈ 191 µM); in test [8] it was 12.5 µg/mL (≈ 47.8 µM). In test [7], this compound came in with a gyrase cleavage conc of 100 µg/mL.
Regarding `CCn1cc(C(=O)O)c(=O)c2cc(F)c(N3CCC(C(N)=O)CC3)cc21`, the MIC in test [1] was found to be 6.3 µg/mL (≈ 17.4 µM); in test [3], 25 µg/mL (≈ 69.2 µM); in test [4] it was 25 µg/mL (≈ 69.2 µM); in test [5] it was 50 µg/mL (≈ 138 µM); in test [6], 3.1 µg/mL (≈ 8.58 µM); in test [8], 6.3 µg/mL (≈ 17.4 µM). Moreover, in test [7], the gyrase cleavage conc is 7.5 µg/mL.
As for `CCn1cc(C(=O)O)c(=O)c2cc(F)c(/C=N/N3CCN(C)CC3)nc21`, the MIC was 100 µg/mL (≈ 277 µM) in test [1]; 50 µg/mL (≈ 138 µM) in test [3]; 25 µg/mL (≈ 69.2 µM) in test [4]; above 100 µg/mL in test [5]; 25 µg/mL (≈ 69.2 µM) in test [6]; 25 µg/mL (≈ 69.2 µM) in test [8]. This compound showed a gyrase cleavage conc in test [7] of 100 µg/mL.
With `CCn1nc(C(=O)O)c(=O)c2cc3c(cc21)OCO3` [CINOXACIN], the IC50 in test [2] is above 381 µM. The gyrase cleavage conc in test [7] amounted to 43 µg/mL.
As to `CCn1cc(C(=O)O)c(=O)c2cc(F)c(NC)cc21`, the MIC in test [1] was 100 µg/mL (≈ 378 µM); in test [3], 3.1 µg/mL (≈ 11.7 µM); in test [4], 6.3 µg/mL (≈ 23.8 µM); in test [5], above 100 µg/mL; in test [6], 12.5 µg/mL (≈ 47.3 µM); in test [8], 3.1 µg/mL (≈ 11.7 µM). Besides, the gyrase cleavage conc in test [7] was 18 µg/mL.
Turning to `CNn1cc(C(=O)O)c(=O)c2cc(F)c(N3CCN(C)CC3)cc21` [AMIFLOXACIN], the MIC in test [1] is 12.5 µg/mL (≈ 37.4 µM); in test [4] it was 0.2 µg/mL (≈ 0.598 µM); in test [5], 0.8 µg/mL (≈ 2.39 µM); in test [6], 1.6 µg/mL (≈ 4.79 µM); in test [8] it was 0.1 µg/mL (≈ 0.299 µM). Besides, in test [2], the IC50 is 18.8 µM.
As to `CCn1cc(C(=O)O)c(=O)c2cc(F)c(N3CCSC3)nc21`, the MIC in test [1] stood at 1.6 µg/mL (≈ 4.95 µM); in test [3], 0.4 µg/mL (≈ 1.24 µM); in test [4], 0.4 µg/mL (≈ 1.24 µM); in test [5], 1.6 µg/mL (≈ 4.95 µM); in test [6], 0.05 µg/mL (≈ 0.155 µM); in test [8], 0.1 µg/mL (≈ 0.309 µM). Moreover, the IC50 in test [2] was 201 µM. The compound also showed a gyrase cleavage conc in test [7] of 5 µg/mL.
Take `CCn1cc(C(=O)O)c(=O)c2cc(N)c(C)nc21`: the MIC in test [1] is 50 µg/mL (≈ 202 µM); in test [3] it was 100 µg/mL (≈ 404 µM); in test [4], above 100 µg/mL; in test [5], above 100 µg/mL; in test [6], 50 µg/mL (≈ 202 µM); in test [8], above 100 µg/mL. The same compound came in with a gyrase cleavage conc in test [7] above 100 µg/mL.
Take `CCn1cc(C(=O)O)c(=O)c2cc(F)c(N3CCC(N4CCN(C)CC4)CC3)cc21`: the MIC in test [1] stood at 6.3 µg/mL (≈ 15.1 µM); in test [3], 12.5 µg/mL (≈ 30 µM); in test [4], 12.5 µg/mL (≈ 30 µM); in test [5], 50 µg/mL (≈ 120 µM); in test [6], 1.6 µg/mL (≈ 3.84 µM); in test [8], 3.1 µg/mL (≈ 7.44 µM). Moreover, the gyrase cleavage conc in test [7] worked out at 50 µg/mL.
Turning to `CCn1cc(C(=O)O)c(=O)c2cc(F)c(N3CCC(N4CCCC4)CC3)cc21`, the MIC in test [1] came out at 12.5 µg/mL (≈ 32.3 µM); in test [3], 0.1 µg/mL (≈ 0.258 µM); in test [4], 1.6 µg/mL (≈ 4.13 µM); in test [5] it was 3.1 µg/mL (≈ 8 µM); in test [6] it was 3.1 µg/mL (≈ 8 µM); in test [8], 0.4 µg/mL (≈ 1.03 µM). The gyrase cleavage conc in test [7] turned out to be 7.5 µg/mL.
Turning to `CCn1cc(C(=O)O)c(=O)c2cc(F)c(SCCN)cc21`, the MIC in test [1] turned out to be 25 µg/mL (≈ 80.6 µM); in test [3], 3.1 µg/mL (≈ 9.99 µM); in test [4], 1.6 µg/mL (≈ 5.16 µM); in test [5], 3.1 µg/mL (≈ 9.99 µM); in test [6], 25 µg/mL (≈ 80.6 µM); in test [8], 0.8 µg/mL (≈ 2.58 µM). This compound also returned a gyrase cleavage conc in test [7] of 5 µg/mL.
Regarding `CCn1cc(C(=O)O)c(=O)c2cc(F)c(N3CCC(C(F)(F)F)CC3)cc21`, the MIC in test [1] was 6.3 µg/mL (≈ 16.3 µM); in test [3] it was 6.3 µg/mL (≈ 16.3 µM); in test [4], above 100 µg/mL; in test [5], above 100 µg/mL; in test [6], 0.1 µg/mL (≈ 0.259 µM); in test [8], 6.3 µg/mL (≈ 16.3 µM). Also, the gyrase cleavage conc in test [7] is 5 µg/mL.
Consider `CCn1cc(C(=O)O)c(=O)c2cc(F)c(N3CCCC3)cc21`, for which the MIC is 12.5 µg/mL (≈ 41.1 µM) in test [1]; 1.6 µg/mL (≈ 5.26 µM) in test [3]; above 100 µg/mL in test [4]; above 100 µg/mL in test [5]; 0.8 µg/mL (≈ 2.63 µM) in test [6]; 1.6 µg/mL (≈ 5.26 µM) in test [8]. The IC50 in test [2] was 85.4 µM. Moreover, the gyrase cleavage conc in test [7] was determined as 5 µg/mL.
In the case of `CCn1cc(C(=O)O)c(=O)c2cc(F)ccc21`, the MIC in test [1] was above 100 µg/mL; in test [3], 25 µg/mL (≈ 106 µM); in test [4], 1.6 µg/mL (≈ 6.8 µM); in test [5], above 100 µg/mL; in test [6] it was above 100 µg/mL; in test [8] it was 0.8 µg/mL (≈ 3.4 µM). Moreover, the gyrase cleavage conc in test [7] was 50 µg/mL.
On to `CCn1cc(C(=O)O)c(=O)c2ccc(/C=N/N3CCN(C)CC3)nc21`, for which the MIC in test [1] is 100 µg/mL (≈ 291 µM); in test [3], 12.5 µg/mL (≈ 36.4 µM); in test [4], 12.5 µg/mL (≈ 36.4 µM); in test [5] it was above 100 µg/mL; in test [6], 12.5 µg/mL (≈ 36.4 µM); in test [8], 12.5 µg/mL (≈ 36.4 µM). For the same compound, the gyrase cleavage conc in test [7] worked out at 100 µg/mL.
